According to ChEMBL document CHEMBL4422635, “Structure-Based Discovery of a Subtype-Selective Inhibitor Targeting a Transient Receptor Potential Vanilloid Channel” (J Med Chem, 2019):
Calls of active or inactive are those of the source. No cut-off for these calls is given here.

System: T1, Transient receptor potential cation channel subfamily V member 2 (Mus musculus), Q9WTR1 [L505T]
T1 sequence (whole entry): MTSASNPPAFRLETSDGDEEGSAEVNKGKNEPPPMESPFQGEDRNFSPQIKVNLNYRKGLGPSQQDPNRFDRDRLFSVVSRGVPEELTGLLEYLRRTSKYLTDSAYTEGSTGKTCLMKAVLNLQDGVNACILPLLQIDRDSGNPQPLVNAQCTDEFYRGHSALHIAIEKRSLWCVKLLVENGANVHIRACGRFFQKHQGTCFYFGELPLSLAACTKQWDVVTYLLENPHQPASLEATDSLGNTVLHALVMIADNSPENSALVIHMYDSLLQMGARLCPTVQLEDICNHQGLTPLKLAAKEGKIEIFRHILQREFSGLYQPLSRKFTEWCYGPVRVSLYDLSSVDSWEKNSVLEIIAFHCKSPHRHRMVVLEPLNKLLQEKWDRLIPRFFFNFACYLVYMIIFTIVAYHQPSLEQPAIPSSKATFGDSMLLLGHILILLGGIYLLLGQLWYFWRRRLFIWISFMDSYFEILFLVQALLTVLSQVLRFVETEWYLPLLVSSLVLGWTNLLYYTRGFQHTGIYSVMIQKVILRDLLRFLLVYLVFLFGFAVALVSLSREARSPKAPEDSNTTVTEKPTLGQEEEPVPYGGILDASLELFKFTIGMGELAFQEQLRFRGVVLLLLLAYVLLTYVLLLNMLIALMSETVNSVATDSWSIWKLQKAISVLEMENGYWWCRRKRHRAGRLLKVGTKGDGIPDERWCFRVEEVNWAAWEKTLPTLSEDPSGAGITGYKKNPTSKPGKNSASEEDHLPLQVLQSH
Test: Antagonist activity at mouse TRPV2 L505T mutant expressed in HEK293T cells assessed as inhibition of 2-APB evoked currents at -60 mV holding potential by whole-cell patch clamp assay
Type: cell-based
Summary of the method: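 Whole-cell voltage clamp of transiently transfected HEK293T cells co-expressing GFP, recorded 36-96 h post-transfection. Hold -60 mV; pipettes 3-7 MΩ. Bath 165 mM NaCl, 10 mM HEPES pH 7.3; pipette 140 mM KCl, 10 mM HEPES pH 7.3. Room temperature (~25 °C). IC50 from Hill fits of I/I0, the current ratio after vs before inhibitor; mean ± SEM.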

inhibition: inactive
Structure (SMILES): CCCN(C)c1cc(C(F)(F)F)nc(SCCC(=O)NCc2ccco2)n1
